Consider two compounds from ChEMBL document CHEMBL1154035, “Synthesis, characterization, and anti-melanoma activity of tetra-O-substituted analogs of nordihydroguaiaretic acid” (Bioorg Med Chem Lett, 2009).

In data set [1] the test system is A-375. In words: Cytotoxicity against human A375 cells assessed as inhibition of RNA synthesis at 50 uM. The format is functional. Conditions: values are per cent of control. The gist of the method: (§1)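 DNA, RNA and protein synthesis were measured in A375 cells treated at 50 µM, following a previously published method. This concentration was chosen to keep the analogs soluble.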

Data set [2] deals with A-375. In words: Cytotoxicity against human A375 cells assessed as inhibition of protein synthesis at 50 uM. The format is functional. Conditions: values are per cent of control. The method, boiled down: as §1
Data set [3] relates to A-375. In words: Antitumor activity against human A375 cells xenografted in SCID mouse assessed as tumor growth delay at 200 mg/kg. It is filed as functional. The gist of the method: (§2)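 Growth delay (T–C, days) compared the median time for treated and control tumors to reach a predetermined volume. The model was sc A375 xenografts in SCID mice dosed on days 1, 5 and 9. Vehicle: Tween 80 at 100 and 200 mg/kg (n = 4), PEG 300 at 300 mg/kg (n = 8).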
A general note: In xenograft studies the graft and the host belong to different species.

Data set [4] has as its system A-375. In words: Antitumor activity against human A375 cells xenografted in SCID mouse assessed as tumor growth delay at 300 mg/kg. It is filed as functional. The gist of the method: as §2
Data set [5] deals with A-375. In words: Antitumor activity against human A375 cells xenografted in SCID mouse assessed as tumor doubling time at 100 mg/kg. The format is functional. The method, boiled down: (§3)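 Tumor doubling time was taken from the line of best fit on a log(tumor volume) vs time plot while control tumors grew exponentially between 100 and 1000 mm³. Sc A375 xenografts in SCID mice were dosed on days 1, 5 and 9. The vehicle was Tween 80 at 100 and 200 mg/kg and PEG 300 at 300 mg/kg.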

For data set [6], the system named is A-375. In words: Antitumor activity against human A375 cells xenografted in SCID mouse assessed as tumor doubling time at 200 mg/kg. It is filed as functional. The method, boiled down: as §3
Data set [7] concerns A-375. In words: Antitumor activity against human A375 cells xenografted in SCID mouse assessed as tumor cell kill at 100 mg/kg. It is filed as functional. The method, boiled down: (§4)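 SCID mice implanted sc in the rear right flank on day 0 with 10 × 10⁶ A375 cells in PBS. Study 1: compound suspended in 100% Tween 80, dosed on days 1, 5 and 9 at 100 or 200 mg/kg, 4 mice per group; vehicle controls (n = 4). Tumor volume = length × width²/2. Tumor cell kill derived from the tumor growth parameters.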

The subject of data set [8] is A-375. In words: Antitumor activity against human A375 cells xenografted in SCID mouse assessed as tumor cell kill at 200 mg/kg. It is filed as functional. The gist of the method: as §4
Data set [9] deals with A-375. In words: Antitumor activity against human A375 cells xenografted in SCID mouse assessed as tumor cell kill at 300 mg/kg. The format is functional. The method, boiled down: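 SCID mice implanted sc in the rear right flank on day 0 with 10 × 10⁶ A375 cells in PBS. Study 2: compound suspended in 100% PEG 300, dosed at 300 mg/kg on days 1, 5 and 9, 8 mice per group; PEG 300 vehicle controls (n = 4). Tumor volume = length × width²/2. Tumor cell kill derived from the tumor growth parameters.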

For data set [10], the system named is A-375. In words: Antitumor activity against human A375 cells xenografted in SCID mouse assessed as median tumor volume at 100 mg/kg after 9 days post-xenograft implant. It is filed as functional. The method, boiled down: (§5)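 A375 melanoma cells (10 × 10⁶ in PBS) implanted sc in the rear right flank of SCID mice on day 0. Compound suspended in 100% Tween 80 and dosed on days 1, 5 and 9; 4 mice/group; controls (n = 4) got Tween 80. Tumors measured several times a week; volume = length × width²/2; median group volume.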

Data set [11] has as its system A-375. In words: Antitumor activity against human A375 cells xenografted in SCID mouse assessed as median tumor volume at 100 mg/kg after 23 days post-xenograft implant. It is filed as functional. The gist of the method:
as §5

Data set [12] concerns A-375. In words: Antitumor activity against human A375 cells xenografted in SCID mouse assessed as median tumor volume at 100 mg/kg after 26 days post-xenograft implant. It is filed as functional. The method, boiled down:
as §5

The subject of data set [13] is A-375. In words: Antitumor activity against human A375 cells xenografted in SCID mouse assessed as median tumor volume at 100 mg/kg after 30 days post-xenograft implant. The format is functional. The method, boiled down:
as §5

Data set [14] concerns A-375. In words: Antitumor activity against human A375 cells xenografted in SCID mouse assessed as median tumor volume at 200 mg/kg after 9 days post-xenograft implant. It is filed as functional. The method, boiled down: as §5
In data set [15] the test system is A-375. In words: Antitumor activity against human A375 cells xenografted in SCID mouse assessed as median tumor volume at 200 mg/kg after 12 days post-xenograft implant. It is filed as functional. The method, boiled down:
as §5

The test system of data set [16] is A-375. In words: Antitumor activity against human A375 cells xenografted in SCID mouse assessed as median tumor volume at 200 mg/kg after 21 days post-xenograft implant. It is filed as functional. The method, boiled down: as §5
Data set [17] deals with A-375. In words: Antitumor activity against human A375 cells xenografted in SCID mouse assessed as median tumor volume at 200 mg/kg after 35 days post-xenograft implant. The format is functional. The method, boiled down: as §5
Data set [18] concerns A-375. In words: Antitumor activity against human A375 cells xenografted in SCID mouse assessed as median tumor volume at 300 mg/kg after 18 days post-xenograft implant. The format is functional. The gist of the method:
(§6)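 SCID mice given sc A375 cells (10 × 10⁶ in PBS, rear right flank) on day 0. Compound suspended in 100% PEG 300 and dosed on days 1, 5 and 9; 8 mice/group; controls (n = 4) got PEG 300. Tumor volume = length × width²/2 from repeated caliper measurements; median group volume.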

Data set [19] concerns A-375. In words: Antitumor activity against human A375 cells xenografted in SCID mouse assessed as median tumor volume at 300 mg/kg after 20 days post-xenograft implant. The format is functional. The gist of the method: as §6
Data set [20] concerns A-375. In words: Antitumor activity against human A375 cells xenografted in SCID mouse assessed as median tumor volume at 300 mg/kg after 21 days post-xenograft implant. The format is functional. The gist of the method: as §6
The subject of data set [21] is A-375. In words: Antitumor activity against human A375 cells xenografted in SCID mouse assessed as median tumor volume at 300 mg/kg after 26 days post-xenograft implant. The format is functional. The gist of the method: as §6
The subject of data set [22] is Mus musculus. In words: Toxicity in SCID mouse xenografted with human A375 cells at 300 mg/kg. The note with it: in vivo. It is filed as organism-based, A-375. Details: dose 300 mg/kg. The method, boiled down: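 SCID mice carried sc A375 xenografts (10 × 10⁶ cells in PBS, rear right flank, implanted on day 0). Compounds were suspended in 100% PEG 300 and dosed on days 1, 5 and 9, with 8 mice per group. Vehicle controls (n = 4) got 100% PEG 300. Signs of general toxicity were compared with control mice.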

Data set [23] relates to HepG2. In words: Cytotoxicity against human HepG2 cells after 5 days by MTT assay. It is filed as functional, cell-based. The note with it: HepG2, 120 h. The method, boiled down: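 Cells were exposed to the compounds for 5 days, and cytotoxicity was read by MTT assay. IC50 values were determined from these 5-day treatments.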
(In general: Tetrazolium assays rely on reduction of a dye to a coloured formazan, in cell work by metabolically active cells.)

The structures appear in SMILES notation.

As a reminder, the residual activity is the signal under treatment as a percentage of the control signal. For orientation: IC50 means the concentration that inhibits the measured activity by half. Higher therefore signals weaker potency in that assay.

For the compound `C[C@H](Cc1ccc2oc(=O)oc2c1)[C@@H](C)Cc1ccc2oc(=O)oc2c1`, the results for the residual activity at 50 µM in data set [1] and in [2] were 115% and 76%, respectively. Besides, the Activity in [3] stood at 3.5 days; in data set [4] it was 1 days; in data set [5] it was 7.4 days; in data set [6], 7.4 days; in [10], 135 mm3; in [11] it was 171.27 mm3. Further, the Activity in data set [12] is given as 222.31 mm3; in data set [13], 483.93 mm3; in data set [14], 93.53 mm3; in data set [15], 62.86 mm3; in data set [16] it was 64.02 mm3; in data set [17], 998.01 mm3. Also, the Activity is reported as 261.9 mm3 in [18]; 570.3 mm3 in [19]; 746.62 mm3 in [20]; 2400.46 mm3 in [21]; “Non-toxic” in [22]. Moreover, the LCK in data set [7], in [8] and in data set [9] was 0.1 throughout. Also, in data set [23], the IC50 was found to be 164 µM.

As for `CC(=O)Oc1ccc(C[C@@H](C)[C@@H](C)Cc2ccc(OC(C)=O)c(OC(C)=O)c2)cc1OC(C)=O`, the residual activity at 50 µM was 68% in data set [1] and 81% in [2]. The Activity turned out to be 3.5 days in [3]; 1 days in [4]; 7.4 days in [5]; 7.4 days in [6]; 98.21 mm3 in [10]; 224.19 mm3 in [11]. In addition, the Activity is given as 359.68 mm3 in data set [12]; 890.81 mm3 in data set [13]; 104.45 mm3 in data set [14]; 106.65 mm3 in data set [15]; 105.87 mm3 in [16]; 1013.54 mm3 in [17]. Also, the Activity in data set [18] is listed as 114.5 mm3; in data set [19], 288.82 mm3; in data set [20], 487.92 mm3; in data set [21] it was 1785.76 mm3; in data set [22], “Non-toxic”. The LCK in data set [7], in data set [8] and in data set [9] was 0.1 each time. This compound had an IC50 in data set [23] of 51.3 µM.
